Measured values as given in ChEMBL document CHEMBL1132449, “Pyrroloquinoxaline derivatives as high-affinity and selective 5-HT(3) receptor agonists: synthesis, further structure-activity relationships, and biological studies” (J Med Chem, 1999).

Key:
[1] = target: T1, Serotonin 3 (5-HT3) receptor (Rattus norvegicus, UniProt P35563+Q9JJ16); assay: The compound was tested for the binding affinity against 5-hydroxytryptamine 3 receptor using [3H]zacopride as radioligand.; assay type: protein-complex assay
T1 sequence (P35563 whole entry): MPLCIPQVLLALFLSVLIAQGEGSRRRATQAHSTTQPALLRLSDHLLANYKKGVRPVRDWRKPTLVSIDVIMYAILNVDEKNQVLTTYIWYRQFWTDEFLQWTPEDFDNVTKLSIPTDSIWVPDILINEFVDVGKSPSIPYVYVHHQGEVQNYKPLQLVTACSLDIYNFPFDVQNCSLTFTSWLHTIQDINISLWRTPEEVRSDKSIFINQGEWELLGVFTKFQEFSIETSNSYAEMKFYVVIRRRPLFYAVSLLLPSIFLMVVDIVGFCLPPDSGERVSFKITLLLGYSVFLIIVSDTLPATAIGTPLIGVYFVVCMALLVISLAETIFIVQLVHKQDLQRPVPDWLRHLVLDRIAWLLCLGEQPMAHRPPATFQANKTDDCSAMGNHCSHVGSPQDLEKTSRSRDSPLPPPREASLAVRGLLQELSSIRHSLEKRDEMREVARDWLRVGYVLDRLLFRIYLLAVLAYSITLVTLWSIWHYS
T1 sequence (Q9JJ16 whole entry): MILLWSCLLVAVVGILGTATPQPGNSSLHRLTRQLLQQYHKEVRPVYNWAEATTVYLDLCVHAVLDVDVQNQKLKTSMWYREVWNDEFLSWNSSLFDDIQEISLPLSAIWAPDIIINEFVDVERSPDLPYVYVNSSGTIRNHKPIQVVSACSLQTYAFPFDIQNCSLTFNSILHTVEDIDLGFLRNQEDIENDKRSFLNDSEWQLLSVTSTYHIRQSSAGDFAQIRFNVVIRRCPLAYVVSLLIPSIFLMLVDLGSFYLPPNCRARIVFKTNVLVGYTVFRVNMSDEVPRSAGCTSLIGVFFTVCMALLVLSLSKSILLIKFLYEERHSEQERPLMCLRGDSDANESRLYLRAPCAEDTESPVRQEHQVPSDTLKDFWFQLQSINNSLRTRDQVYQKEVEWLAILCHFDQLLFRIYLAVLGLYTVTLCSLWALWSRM

[2] = target: T1, Serotonin 3 (5-HT3) receptor; assay: Binding affinity against 5-hydroxytryptamine 3 (5-HT3) receptor from rat cortical homogenate using [3H]zacopride as radioligand
Procedure, shortened: (§1)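 Male rat cortices, stored at -80 °C, were homogenized in ice-cold 25 mM Tris HCl pH 7.4 and spun at 50000g. Membranes were preincubated 10 min at 37 °C, washed, and resuspended with 10 µM pargyline (10 mg tissue/sample). They were incubated with 0.4 nM (final) [3H]zacopride for 30 min at 25 °C, filtered through PEI-treated GF/B and counted. IC50 came from dose-inhibition curves, mean ± SEM of three determinations.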

[3] = The compound was tested for brain to plasma partition in rat; assay type: ADME, organism-based; details: brain and plasma, read-out: AUC ratio
Procedure, shortened: (§2)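 Male CD-COBS rats (175-200 g) received hydrochloride salts in saline i.v. at 5 mg/kg and were killed 60, 120 and 180 min after dosing. Plasma and brain levels were measured by HPLC-UV (254 nm) after liquid-liquid or solid-phase extraction with an internal standard. The ratio is brain-to-plasma AUC_t, 2-3 rats per point.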

[4] = target: T1, Serotonin 3 (5-HT3) receptor; assay: The compound was tested for binding affinity against 5-hydroxytryptamine 3 receptor from NG108-15 cells (using [3H]zacopride as radioligand); assay type: cell-based
Procedure, shortened: (§3)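 NG108-15 cells were grown in DMEM with 10% inactivated FCS plus HAT at 37 °C, 10% CO2, harvested by shaking and pelleted. About 420 000 cells/sample in 50 mM Tris HCl pH 7.5 with 25 mM NaCl were incubated with 0.4 nM (final) [3H]zacopride for 60 min at 25 °C, then filtered and counted. IC50 is mean ± SEM of three determinations.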

[5] = target: Serotonin 3 (5-HT3) receptor; assay: Effective concentration against 5-Hydroxytryptamine 3 receptor by measuring [14C]guanidinium uptake on NG108-15 cells.; assay type: functional, cell-based
[6] = target: T2, 5-hydroxytryptamine receptor 4 (Cavia porcellus, UniProt O70528); assay: The compound was tested for the binding affinity against 5-hydroxytryptamine 4 receptor using [3H]GR-113808 as radioligand
Procedure, shortened: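 Male guinea pig striatal membranes, washed and preincubated at 37 °C, were incubated with 0.1 nM (final) [3H]GR113808 for 30 min at 37 °C.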

[7] = target: T3, 5-hydroxytryptamine receptor 1B (Rattus norvegicus, UniProt P28564); assay: The compound was tested for the binding affinity against 5-hydroxytryptamine 1B receptor using [3H]5-HT as radioligand
NG108-15 [8] = assay: The compound was tested for efficacy against 5-Hydroxytryptamine 3 receptor by measuring [14C]guanidinium uptake on NG108-15 cells; PA=Partial agonist; assay type: functional, cell-based; details: filed as partial agonist
Procedure, shortened: (§4)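 NG108-15 cells, grown 2 days, were washed in HEPES saline pH 7.4. They were exposed 10 min at 37 °C to buffer (135 mM NaCl, 10 mM guanidinium) with […] [14C]guanidinium, 1 mM 5-HT, […] and/or 8 drug concentrations. Cells were washed in ice-cold choline buffer, dissolved in NaOH and counted by scintillation. Assays run in triplicate.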

[9] = target: T1, Serotonin 3 (5-HT3) receptor; assay: The compound was tested for the binding affinity against 5-hydroxytryptamine 3 receptor using [3H]zacopride as radioligand; assay type: protein-complex assay
[10] = target: T4, 5-hydroxytryptamine receptor 1A (Rattus norvegicus, UniProt P19327); assay: The compound was tested for the binding affinity against 5-hydroxytryptamine 1A receptor using [3H]8-OH-DPAT as radioligand.
T4 sequence (P19327 whole entry): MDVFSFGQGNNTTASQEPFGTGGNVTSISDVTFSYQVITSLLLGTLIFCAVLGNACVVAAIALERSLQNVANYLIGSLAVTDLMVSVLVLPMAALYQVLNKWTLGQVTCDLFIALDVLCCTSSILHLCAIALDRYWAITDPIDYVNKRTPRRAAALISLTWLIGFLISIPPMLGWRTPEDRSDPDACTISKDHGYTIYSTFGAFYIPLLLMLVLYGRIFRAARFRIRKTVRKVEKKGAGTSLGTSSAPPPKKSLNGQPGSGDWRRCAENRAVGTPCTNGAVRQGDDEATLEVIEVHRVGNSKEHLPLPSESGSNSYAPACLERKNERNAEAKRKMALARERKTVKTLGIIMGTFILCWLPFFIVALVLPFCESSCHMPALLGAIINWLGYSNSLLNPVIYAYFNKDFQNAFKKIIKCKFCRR

[11] = target: T5, 5-hydroxytryptamine receptor 2A (Rattus norvegicus, UniProt P14842); assay: The compound was tested for the binding affinity against 5-hydroxytryptamine 2A receptor using [3H]ketanserin as radioligand
[12] = target: T6, 5-hydroxytryptamine receptor 2C (Rattus norvegicus, UniProt P08909); assay: The compound was tested for the binding affinity against 5-hydroxytryptamine 2C receptor using [3H]mesulergine as radioligand
T6 sequence (P08909 whole entry): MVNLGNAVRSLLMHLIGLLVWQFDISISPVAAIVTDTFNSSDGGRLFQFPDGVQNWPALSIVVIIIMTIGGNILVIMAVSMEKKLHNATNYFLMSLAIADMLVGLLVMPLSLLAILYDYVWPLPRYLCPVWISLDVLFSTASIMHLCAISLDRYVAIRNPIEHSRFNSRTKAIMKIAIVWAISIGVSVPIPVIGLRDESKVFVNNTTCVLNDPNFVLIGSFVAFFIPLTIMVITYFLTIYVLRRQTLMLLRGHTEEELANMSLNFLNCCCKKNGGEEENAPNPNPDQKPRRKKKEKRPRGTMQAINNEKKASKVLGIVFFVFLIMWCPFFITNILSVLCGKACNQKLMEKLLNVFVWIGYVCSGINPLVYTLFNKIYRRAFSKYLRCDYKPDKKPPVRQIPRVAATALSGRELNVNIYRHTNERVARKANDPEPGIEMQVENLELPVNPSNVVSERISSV

[13] = target: T6, 5-hydroxytryptamine receptor 2C; assay: The compound was tested for the binding affinity against 5-hydroxytryptamine 2C receptor using [3H]Mesulergine as radioligand.
[14] = target: T1, Serotonin 3 (5-HT3) receptor; assay: The compound was tested for binding affinity against 5-hydroxytryptamine 3 receptor from NG108-15 cells using [3H]zacopride as radioligand; assay type: cell-based; procedure, shortened: as §3
[15] = target: T2, 5-hydroxytryptamine receptor 4; assay: The compound was tested for the binding affinity against 5-hydroxytryptamine 4 receptor using [3H]GR-113808 as radioligand.
[16] = target: T5, 5-hydroxytryptamine receptor 2A; assay: The compound was tested for the binding affinity against 5-hydroxytryptamine 2A receptor using [3H]ketanserin as radioligand.
[17] = target: T3, 5-hydroxytryptamine receptor 1B; assay: The compound was tested for the binding affinity against 5-hydroxytryptamine 1B receptor using [3H]5-HT as radioligand.
NG108-15 [18] = assay: The compound was tested for efficacy against 5-Hydroxytryptamine 3 receptor by measuring [14C]guanidinium uptake on NG108-15 cells.; PA=Partial agonist; assay type: functional, cell-based; details: filed as partial agonist; procedure, shortened: as §4
NG108-15 [19] = assay: The compound was tested for efficacy against 5-Hydroxytryptamine 3 receptor by measuring [14C]guanidinium uptake on NG108-15 cells; A= agonist; assay type: functional, cell-based; details: filed as agonist; procedure, shortened: as §4
[20] = The compound was tested for brain to plasma partition in rat.; assay type: ADME, organism-based; details: brain and plasma, read-out: AUC ratio; procedure, shortened: as §2
NG108-15 [21] = assay: The compound was tested for efficacy against 5-Hydroxytryptamine 3 receptor by measuring [14C]guanidinium uptake on NG108-15 cells.; A = Agonist; assay type: functional, cell-based; details: filed as agonist; procedure, shortened: as §4
[22] = target: T1, Serotonin 3 (5-HT3) receptor; assay: The compound was tested for binding affinity against 5-hydroxytryptamine 3 receptor from rat cortical homogenate using [3H]zacopride as radioligand; not active; procedure, shortened: as §1

T5 sequence (P14842 whole entry): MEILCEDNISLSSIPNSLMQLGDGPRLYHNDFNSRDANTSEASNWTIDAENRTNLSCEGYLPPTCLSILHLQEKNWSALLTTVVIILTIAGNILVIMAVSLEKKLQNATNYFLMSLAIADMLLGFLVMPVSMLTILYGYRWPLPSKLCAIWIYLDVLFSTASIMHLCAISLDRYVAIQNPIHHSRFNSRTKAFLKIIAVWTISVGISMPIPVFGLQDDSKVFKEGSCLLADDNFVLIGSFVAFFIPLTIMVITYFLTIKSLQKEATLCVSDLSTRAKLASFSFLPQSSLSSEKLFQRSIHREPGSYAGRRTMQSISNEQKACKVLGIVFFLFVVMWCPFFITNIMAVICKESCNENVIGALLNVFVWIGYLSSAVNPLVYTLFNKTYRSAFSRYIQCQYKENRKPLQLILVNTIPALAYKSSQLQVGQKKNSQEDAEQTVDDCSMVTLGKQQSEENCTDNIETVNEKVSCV
T2 sequence (O70528 whole entry): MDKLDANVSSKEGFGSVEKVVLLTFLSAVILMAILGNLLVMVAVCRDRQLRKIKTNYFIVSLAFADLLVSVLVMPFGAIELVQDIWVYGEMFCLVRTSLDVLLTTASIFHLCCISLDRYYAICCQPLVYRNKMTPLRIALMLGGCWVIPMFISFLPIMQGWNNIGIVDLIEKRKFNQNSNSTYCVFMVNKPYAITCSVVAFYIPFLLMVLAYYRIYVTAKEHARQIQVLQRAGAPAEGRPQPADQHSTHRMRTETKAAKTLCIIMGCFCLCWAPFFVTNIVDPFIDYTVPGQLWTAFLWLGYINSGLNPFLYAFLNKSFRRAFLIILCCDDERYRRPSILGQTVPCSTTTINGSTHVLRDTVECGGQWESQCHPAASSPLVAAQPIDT
T3 sequence (P28564 whole entry): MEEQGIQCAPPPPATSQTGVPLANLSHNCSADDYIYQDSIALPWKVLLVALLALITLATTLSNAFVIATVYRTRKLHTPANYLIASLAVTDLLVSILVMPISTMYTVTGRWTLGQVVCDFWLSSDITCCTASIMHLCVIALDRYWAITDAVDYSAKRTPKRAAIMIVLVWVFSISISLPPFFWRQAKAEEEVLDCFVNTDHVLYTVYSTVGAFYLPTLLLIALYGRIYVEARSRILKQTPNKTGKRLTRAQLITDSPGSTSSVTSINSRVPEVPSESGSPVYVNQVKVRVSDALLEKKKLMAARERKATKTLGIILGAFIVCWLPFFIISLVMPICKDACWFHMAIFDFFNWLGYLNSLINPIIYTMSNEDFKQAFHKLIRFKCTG

| SMILES | Ki [1] [nM] | IC50 [2] [nM] | Kp [3] | EC50 [5] [nM] | Efficacy (NG108-15 [8]) | Ki [10] [nM] | Ki [13] [nM] | Ki [15] [nM] | Ki [16] [nM] | Ki [17] [nM] | other results |
| --- | --- | --- | --- | --- | --- | --- | --- | --- | --- | --- | --- |
| Cc1[nH]c2ccc(O)cc2c1CCN | 200 |  |  |  |  |  |  |  |  |  |  |
| Fc1cccc2nc(N3CCN(Cc4ccc5ccccc5c4)CC3)c3cccn3c12 |  | 780 | 2.8 |  |  |  |  |  |  |  |  |
| CN1CCN(c2nc3ncccc3n3cccc23)CC1 |  |  | 4.9 | 1.7 | Partial agonist | 25.1 |  |  |  |  | IC50 [4]: 9.3 nM; Ki [6]: > 10000 nM; Ki [7]: 25.1 nM; Ki [9]: 2.51 nM; Ki [11]: > 10000 nM; Ki [12]: 794 nM |
| c1csc(CN2CCN(c3nc4cccnc4n4cccc34)CC2)c1 | 3.16 | 3.6 |  |  |  | > 10000 | > 10000 | > 10000 | 1580 | 3980 | IC50 [14]: 6.4 nM |
| Cc1cccc2nc(N3CCNCC3)c3cccn3c12 | 1 | 1.13 |  | 9.5 |  | > 10000 | 1000 | > 10000 | 1000 | 251 | Efficacy (NG108-15 [18]): Partial agonist |
| c1ccc2nc(N3CCNCC3)ccc2c1 [QUIPAZINE] | 6.31 | 3.8 |  |  | Partial agonist |  | 316 |  | 794 |  |  |
| Cc1ccc2c(c1)nc(N1CCN(C)CC1)c1cccn12 |  | 18 |  | 14 |  |  |  |  |  |  | Efficacy (NG108-15 [19]): Agonist |
| CN1CCN(c2nc3cccnc3n3cccc23)CC1 |  | 1 |  |  |  |  |  |  |  |  | IC50 [14]: 5.4 nM |
| OCCN1CCN(c2nc3cccc(F)c3n3cccc23)CC1 |  | 8.2 | 20.3 | 54 | Partial agonist | 501 | 2000 | > 10000 | 501 | 1580 | Ki [9]: 7.94 nM |
| Cc1cccc2nc(N3CCN(C)CC3)c3cccn3c12 | 0.794 | 0.79 |  | 3.8 |  |  | > 10000 | > 10000 | 501 | 398 | Kp [20]: 9.5; Efficacy (NG108-15 [21]): Agonist; IC50 [14]: 0.26 nM |
| c1ccc(CN2CCN(c3nc4ncccc4n4cccc34)CC2)cc1 |  | 2.2 | 2.1 | 4.2 | Partial agonist | > 10000 |  |  |  |  | Ki [6]: > 10000 nM; Ki [7]: > 10000 nM; Ki [9]: 2 nM; Ki [11]: 794 nM; Ki [12]: > 10000 nM |
| c1ccc(N2CCN(c3nc4ncccc4n4cccc34)CC2)cc1 |  |  |  |  |  |  |  |  |  |  | IC50 [22]: Not Active |
| N#CCN1CCN(c2nc3cccc(F)c3n3cccc23)CC1 |  | 3800 | 0.1 |  |  |  |  |  |  |  |  |
